# Source: PubChem
# S1P3 ag = human S1P3 receptor agonists, primary screen, cell-based, primary and confirmation, NFAT-BLA reporter. AID 373, 2006. 60,000 compounds, 0.1% hits. S1P3 NFAT-BLA reporter cells, agonism, FRET ratio; relative to 1 µM S1P, basal subtracted. activation, % at 4.5 µM. Sphingosine 1-phosphate receptor 3 (Homo sapiens), Q99500;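 active = activation above the screen-wide mean plus 3 SD, cut at about 4.5% in these data, passing the limit was not always enough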
#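 Measure – % activation relative to 1 µM S1P (100%), per plate · System – stable CHO line with human S1P3, Gα16, NFAT-BLA reporter · Timing – cells plated overnight, compound 4 h 37 °C, substrate 2 h RT · Technique – fluorescent BLA substrate, ex 405 nm, em 460/535 nm ratio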
# S1P1 ag pot = S1P1 agonists and agonism potentiators, primary screen, cell-based, primary and confirmation screens, CRE-bla reporter | activation, % at 9.5 µM | S1P1 CRE-bla cells, forskolin, beta-lactamase FRET, potentiator mode; S1P1 agonist co-added at EC20, 2 nM; 100% = saturating reference agonist, 0% = basal | 56,000 compounds, 0.57% hits | AID 449, 2006;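 active = activation above a cutoff set at the mean activation of all tested compounds plus 3 SD, cut at about 54% in these data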;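 also: forskolin at 4 µM as EC80 and the EC20 agonist is SEW2871; 100% = SEW2871 at its EC100 plus forskolin at EC80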
# RORa activator = activators of orphan receptor RORA, primary screen, cell-based, luminescence; Nuclear receptor ROR-alpha (Homo sapiens), P35398; activation, % at 10 µM; 65,000 compounds, 1.5% hits; CHO-K1 Gal4-RORA LBD luciferase reporter; percent increase over mock-subtracted basal signal;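 active = activation above the mean of all tested compounds plus 3 SD, cut at about 49% in these data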;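 also: 0% = DMSO-treated RORA cells and 100% = added signal equal to DMSO minus mock-transfected cells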
# M1 ag = M1 muscarinic receptor agonists, primary screen, CHO-M1 cells, Fluo-4 calcium, agonist mode; 64,000 compounds, 3% hits; B-score at 10 µM; Fluo-4 calcium fluorescence; stronger effect = higher value; Muscarinic acetylcholine receptor M1; AID 626, 2007;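 active = fluorescence rise, raw or as B-score row- and column-corrected plate score, outside the 99.7% band of its plate's samples, either direction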
# M1 antag = antagonists of rat M1 muscarinic receptor. CHO-M1 cells, Fluo-4 calcium, ACh EC80 antagonist mode; stronger effect = lower value. B-score at 10 µM. 64,000 compounds, 3.4% hits;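 active = calcium fluorescence response, raw or row-and-column corrected B-score, differing from the plate sample mean either way at a set confidence level, mostly lower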
# Target sequence (P08482 whole entry, looked up): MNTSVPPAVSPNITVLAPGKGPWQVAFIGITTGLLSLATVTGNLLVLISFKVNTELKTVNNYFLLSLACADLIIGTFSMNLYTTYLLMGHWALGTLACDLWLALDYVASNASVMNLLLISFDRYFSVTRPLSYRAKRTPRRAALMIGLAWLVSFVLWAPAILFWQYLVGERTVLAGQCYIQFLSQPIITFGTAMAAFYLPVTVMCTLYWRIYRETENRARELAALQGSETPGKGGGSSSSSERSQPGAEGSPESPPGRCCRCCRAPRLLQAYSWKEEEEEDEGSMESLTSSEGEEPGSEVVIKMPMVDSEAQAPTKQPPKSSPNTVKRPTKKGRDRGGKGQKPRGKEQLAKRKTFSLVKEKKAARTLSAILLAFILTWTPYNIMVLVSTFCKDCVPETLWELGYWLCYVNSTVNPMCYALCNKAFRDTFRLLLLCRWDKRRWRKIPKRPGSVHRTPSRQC
# SF1 activator = activators of human SF-1, primary screen, cell-based, CHO-K1, Gal4-SF-1 LBD, luciferase luminescence. CHO-K1 Gal4-SF-1 LBD luciferase reporter; % increase over DMSO SF-1-specific signal. activation, % at 10 µM. 65,000 compounds, 1.9% hits. AID 522, 2006;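 active = activation above the mean activation of all tested compounds plus 3 SD, cut at about 50% in these data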
#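 Test system: transient Gal4-SF-1 LBD reporter, CHO-K1; Amount: 4,000 CHO-K1 cells per well; Doses: 10 µM only; Timing: compound exposure 20 h at 37 °C; Signal: luciferase light emission; Read-out basis: percent activation relative to DMSO median and mock-transfected background; Control set: DMSO negative control and −SF1 background wells; Replicates: one test per compound.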
# * marks the source's active call; other numbers are inactive results; · = no result shown. In the library only some 8.8% were active in any assay of this set; here they are far more common.
SMILES,S1P3 ag,S1P1 ag pot,RORa activator,M1 ag,M1 antag,SF1 activator
Cn1c(=O)c2c(nc(CN3CCOCC3)n2CC(O)CO)n(C)c1=O (stereo not given),0,1,-4,-0.72,0.27,0
C=CCOC(=O)CN1C(=O)c2ccccc2C1=O,-2,-7,-8,0.56,-0.35,-2
Nc1ccc2oc(-c3ccccn3)nc2c1,·,·,23,0.32,-0.13,36
Brc1ccc(-c2cnc(-c3cccs3)o2)cc1,0,-26,13,-0.33,0.61,52*
Nc1n[nH]c(-c2ccccc2)c1-c1ccccc1,-1,-1,-12,-0.18,0.0083,-9
Cc1cc(OCc2nn[nH]n2)c2c(C)c(CC(=O)O)c(=O)oc2c1,-1,2,-8,-0.26,-0.23,5
O=C(Nc1cccc(-c2nnc(-c3ccccc3)o2)c1)C1CCCCC1,-1,·,49*,-1.8,-0.014,53*
CC(=O)N(C)c1ccc(NC(=O)c2ccco2)cc1,0,-10,33,-0.6,0.28,50*
CCC(=O)Nc1cc(OC)c(NC(=O)c2ccccc2)cc1OC,0,5,-8,0.072,0.0088,6
CNc1nnc(-c2cc3ccccc3oc2=O)s1,0,2,36,-0.19,-0.12,32
COC(=O)Nc1sc2c(c1C(=O)NCc1ccco1)CCC2,-1,-6,-2,-0.38,0.33,0
CCN(C)c1ccc(/C=N\n2nnnc2N)cc1,1,-4,67*,-0.43,0.45,87*
CCCCCc1c(C)nc(N2CCOCC2)[nH]c1=O,1,5,-4,1.7,1.6,-18
COc1ccc(-c2noc(CCC(=O)NCc3cccnc3)n2)cc1OC,0,-18,5,·,·,-15
O=C(Nc1ccc2[nH]c3c(c2c1)CCCC3)c1ccco1,0,20,18,3*,-0.16,27
CCOC(=O)c1cnc2c(-c3ccccc3)cnn2c1N,0,-1,-5,0.42,0.33,52*
Cc1cccc(-n2ncc3c(NCc4ccco4)ncnc32)c1,-3,-6,72*,0.45,0.059,93*
COc1ccc(-n2c(SCC(N)=O)nnc2-c2ccccc2F)cc1,0,-4,-5,·,·,11
CCOC(=O)N1CCN(C(=O)C2CCCN(S(=O)(=O)c3cccnc3)C2)CC1 (stereo not given),-1,-5,-13,0.91,-0.64,13
O=C(NCC(c1cccnc1)N1CCN(c2ccc(F)cc2)CC1)c1ccc(F)cc1 (stereo not given),0,6,-16,1.1,-0.17,5
COc1cc(C)nc(NC(=O)COc2ccc(Cl)cc2C)n1,-1,-19,-6,0.077,0.25,-8
c1ccc(CCc2nc(-c3ccccn3)no2)cc1,-1,·,54*,-0.075,0.88,35
O=c1oc2ccccc2cc1-c1nnc(-c2cccc(Br)c2)o1,0,1,29,0.16,-0.13,53*
CC1CCN(S(=O)(=O)c2ccc(NC(=O)Cn3nnc(-c4ccccc4F)n3)cc2)CC1,0,13,53*,·,·,11
COc1ccccc1N(CN1CCCC1=O)C(=O)COc1ccccc1,-1,-26,-14,-0.69,-0.074,4
c1coc(-c2nc3c4c5c(sc4ncn3n2)CCCC5)c1,0,·,1,-0.83,0.68,14
